Measurements published in ChEMBL document CHEMBL5260806, “Hydrogen peroxide activated quinone methide precursors with enhanced DNA cross-linking capability and cytotoxicity towards cancer cells” (Eur J Med Chem, 2017).
Active and inactive are the calls of the source. No cut-off for these calls is given here.

Experiments:
CLL cell = experiment: Induction of DNA damage in chronic lymphocytic leukemia patient lymphocytes assessed as apoptosis rate at 10 uM after 24 hrs by annexin/PI staining based flow cytometry; format: functional; conditions: Homo sapiens
A498 = experiment: Anticancer activity against human A498 cells assessed inhibition of cell growth after 48 hrs by CellTiter-Glo luminescent assay; format: functional, cell-based; conditions: A498, 48 h
Procedure, shortened: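 Human tumour cells kept in RPMI 1640 with 5% FBS and 2 mM L-glutamine, seeded at 5,000–10,000 cells/well and left 2–3 h at 37°C, 5% CO2. Drugs taken from 20 mM DMSO stocks, serially halved ten times in DMSO, then added at 1:100 dilution. Cells exposed for 48 h at 37°C. Viability read by CellTiter-Glo luminescence after 10 min at room temperature.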

OVCAR-3 = experiment: Anticancer activity against human OVCAR-3 cells assessed as cell growth inhibition at 10 uM incubated for 48 hrs by sulforhodamine B assay; format: functional; conditions: read-out: GI
Procedure, shortened: (§1)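 NCI DTP 60-cell-line screen run at National Cancer Institute. Cells grown in RPMI 1640 with 5% fetal bovine serum and 2 mM L-glutamine, seeded at 5,000–40,000 cells/well depending on doubling time. Single-dose screen at 10 µM gives growth percentage; dose-response series gives GI50.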

MDA-MB-468 = experiment: Anticancer activity against human MDA-MB-468 cells assessed as cell growth inhibition at 10 uM incubated for 48 hrs by sulforhodamine B assay; format: functional; conditions: read-out: GI; procedure, shortened: as §1
ACHN = experiment: Anticancer activity against human ACHN cells assessed inhibition of cell growth after 48 hrs by CellTiter-Glo luminescent assay; format: functional, cell-based
Procedure, shortened: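 Renal lines grown in RPMI 1640 with 5% FBS and 2 mM L-glutamine, plated at 5,000–10,000 cells/well in 384-well plates and held 2–3 h at 37 °C, 5% CO2. Compounds were made as 20 mM DMSO stocks, given as ten 2-fold serial dilutions diluted 1:100 into cells, and incubated 48 h. Read-out was CellTiter-Glo luminescence after 10 min at room temperature.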

CCRF-CEM [1] = experiment: Anticancer activity against human CCRF-CEM cells assessed as cell growth inhibition at 10 uM incubated for 48 hrs by sulforhodamine B assay; format: functional; conditions: read-out: GI
Procedure, shortened: (§2)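 NCI-60 screen: cell lines grown in RPMI 1640 with 5% FBS and 2 mM L-glutamine, plated in 96-well plates at 5,000–40,000 cells/well depending on doubling time. Each line has one single-dose arm at 10 µM and one dose-response arm giving GI50.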

RPMI-8226 = experiment: Anticancer activity against human RPMI-8226 cells assessed as cell growth inhibition incubated for 48 hrs by sulforhodamine B assay; format: functional; procedure, shortened: as §1
CCRF-CEM [2] = experiment: Anticancer activity against human CCRF-CEM cells assessed as cell growth inhibition incubated for 48 hrs by sulforhodamine B assay; format: functional; procedure, shortened: as §2
K562 = experiment: Anticancer activity against human K562 cells assessed as cell growth inhibition at 10 uM incubated for 48 hrs by sulforhodamine B assay; format: functional; conditions: read-out: GI; procedure, shortened: as §2
DU-145 = experiment: Anticancer activity against human DU-145 cells assessed as cell growth inhibition incubated for 48 hrs by sulforhodamine B assay; format: functional; procedure, shortened: as §2
UO-31 = experiment: Anticancer activity against human UO-31 cells assessed inhibition of cell growth after 48 hrs by CellTiter-Glo luminescent assay; format: functional, cell-based; conditions: UO-31, 48 h
Procedure, shortened: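 Renal lines grown in RPMI 1640 with 5% FBS and 2 mM L-glutamine, seeded into 384-well plates at 5,000–10,000 cells/well, held 2–3 h at 37 °C, 5% CO2. DMSO stocks (20 mM) serially halved ten times and added at 1:100. Cells exposed 48 h at 37 °C; CellTiter-Glo added, 10 min at room temperature, luminescence read.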

SK-MEL-28 = experiment: Anticancer activity against human SK-MEL-28 cells assessed as cell growth inhibition incubated for 48 hrs by sulforhodamine B assay; format: functional; procedure, shortened: as §1
SW-620 = experiment: Anticancer activity against human SW620 cells assessed as cell growth inhibition at 10 uM incubated for 48 hrs by sulforhodamine B assay; format: functional; conditions: read-out: GI
SK-MEL-5 = experiment: Anticancer activity against human SK-MEL-5 cells assessed as cell growth inhibition at 10 uM incubated for 48 hrs by sulforhodamine B assay; format: functional; conditions: read-out: GI; procedure, shortened: as §1
SN12C = experiment: Anticancer activity against human SN12C cells assessed as cell growth inhibition incubated for 48 hrs by sulforhodamine B assay; format: functional
NCI-H460 = experiment: Anticancer activity against human NCI-H460 cells assessed as cell growth inhibition at 10 uM incubated for 48 hrs by sulforhodamine B assay; format: functional; conditions: read-out: GI; procedure, shortened: as §1
SNB-19 = experiment: Anticancer activity against human SNB-19 cells assessed as cell growth inhibition incubated for 48 hrs by sulforhodamine B assay; format: functional
RXF 393 = experiment: Anticancer activity against human RXF 393 cells assessed as cell growth inhibition incubated for 48 hrs by sulforhodamine B assay; format: functional; procedure, shortened: as §1
OVCAR-4 = experiment: Anticancer activity against human OVCAR-4 cells assessed as cell growth inhibition at 10 uM incubated for 48 hrs by sulforhodamine B assay; format: functional; conditions: read-out: GI; procedure, shortened: as §1
M14 = experiment: Anticancer activity against human M14 cells assessed as cell growth inhibition incubated for 48 hrs by sulforhodamine B assay; format: functional; procedure, shortened: as §2
KM12 = experiment: Anticancer activity against human KM12 cells assessed as cell growth inhibition at 10 uM incubated for 48 hrs by sulforhodamine B assay; format: functional; conditions: read-out: GI; procedure, shortened: as §2

IC50 (ACHN): 20 µM
GI50 (RPMI-8226): 2000 nM
GI50 (CCRF-CEM [2]): 2000 nM
GI50 (DU-145): 2000 nM
GI50 (SK-MEL-28): 2000 nM
Compound: COc1cc(CBr)c(B2OC(C)(C)C(C)(C)O2)c(CBr)c1
Activity (CLL cell): Active
IC50 (A498): 18.1 µM
inhibition of growth at 10 µM (OVCAR-3): < 50%
inhibition of growth at 10 µM (MDA-MB-468): < 50%
inhibition of growth at 10 µM (CCRF-CEM [1]): < 50%
inhibition of growth at 10 µM (K562): < 50%
IC50 (UO-31): 10.8 µM
inhibition of growth at 10 µM (SW-620): < 50%
inhibition of growth at 10 µM (SK-MEL-5): < 50%
GI50 (SN12C): 2000 nM
inhibition of growth at 10 µM (NCI-H460): < 50%
GI50 (SNB-19): 2000 nM
GI50 (RXF 393): 2000 nM
inhibition of growth at 10 µM (OVCAR-4): < 50%
GI50 (M14): 2000 nM
inhibition of growth at 10 µM (KM12): < 50%
